Consider two compounds from ChEMBL document CHEMBL5543129, “Peptide Inhibitor Targeting the Extraterminal Domain in BRD4 Potently Suppresses Breast Cancer Both In Vitro and In Vivo” (J Med Chem, 2024).

The source made the active and inactive calls. The calls are words filed in the database; no cut-off is given here. Square brackets hold non-standard residues; d marks the D form. Peptide text beside a SMILES is read from it. Hyp = O=C(O)[C@@H]1C[C@@H](O)CN1; Ahx = NCCCCCC(=O)O

Series [1] is described as follows: Downregulation of c-Myc protein expression in human MDA-MB-231 cells assessed as fold change in remaining c-Myc level at 10 uM incubated for 24 hrs by immunoblotting analysis (reference value: 1). The format is functional. Summed up:
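Cells (MCF7 or MDA-MB-231 in DMEM, 10% FBS, 37 °C, 5% CO2) are treated with peptide for 24 h. Lysates are taken in Tris/NaCl/EDTA/1% Triton buffer and run on 10% SDS-PAGE. Immunoblots are normalised to β-actin loading control; three repeats.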
On the technique in general: A western blot detects proteins with antibodies after separation by electrophoresis.

A short description of series [2]: Toxicity in BALB/c mouse xenografted with human MDA-MB-231 cells assessed as change in liver weight at 12.5 mg/kg, ip administered every 2 days in presence of 50 mg/kg JQ1. Format: organism-based. The following applies: in vivo, 48 h. Put shortly: (§1)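 Female BALB/c nude mice (4–6 weeks) carried sc MDA-MB-231 xenografts (5 × 10^6 cells) and were randomized at about 50 mm3. Peptide (12.5 mg/kg ip in saline) and JQ1 (50 mg/kg ip, DMSO/10% HPBCD 1:10) were given every 2 days, alone or combined. Body weight was recorded, and heart, liver, spleen, lung and kidney morphology and weight were assessed.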
Background: Xenograft models place foreign cells or tissue in a host animal.

The next series relates to T47D. Kind of series: Antiproliferative activity against human T47D cells at 10 uM incubated for 1 week in presence of tamoxifen by CellTiter 96 Aqueous One Solution based assay. The format is functional, cell-based. Particulars: time 1.0 weeks. Put shortly:
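Tamoxifen-resistant MCF7 or T47D cells treated with peptide (10 μM) or tamoxifen (3 μM), alone or combined. Viability read by MTS reagent, 1 h at 37 °C, A490.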

The test system of series [3] is Mus musculus. The series can be described thus: Downregulation of JMJD6 mRNA expression in BALB/c mouse tumor xenografted with human MCF7 cells at 25 mg/kg, ip administered every 2 days by RT-qPCR analysis. The format is functional, organism-based.
The subject of series [4] is MCF7. The series can be described thus: Antiproliferative activity against human MCF7 cells at 10 uM incubated for 1 week in presence of 5 uM JQ1 by CellTiter 96 Aqueous One Solution based assay. Format: functional, cell-based. Particulars: time 1.0 weeks. Summed up:
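Cells seeded at 2 × 10^3/well and treated with peptide (10 μM) alone or combined with JQ1 (5 μM), iJMJD6 (10 μM) or ICI (2.5 μM), as the line states. Viability read by MTS reagent, 1 h at 37 °C, A490. Three biological repeats.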

A short description of series [5]: Downregulation of CCND1 protein expression in BALB/c mouse tumor xenografted with human MDA-MB-231 cells assessed as fold change in remaining CCND1 level at 25 mg/kg, ip administered every 2 days by immunoblotting analysis. The format is functional. Put shortly:
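Tumours taken from xenograft mice dosed with peptide at 25 mg/kg ip every 2 days. […] Three repeats.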

Series [6] is described as follows: Toxicity in BALB/c mouse xenografted with human MCF7 cells assessed as change in spleen morphology at 12.5 mg/kg, ip administered every 2 days in presence of 50 mg/kg JQ1. Format: organism-based. Particulars: in vivo, 48 h.
A short description of series [7]: Toxicity in BALB/c mouse xenografted with human […] cells assessed as change body weight at 12.5 mg/kg, ip administered every 2 days in presence of 50 mg/kg JQ1. Format: organism-based. The following applies: in vivo, 48 h. Summed up: as §1
Series [8] concerns Mus musculus. Kind of series: Downregulation of c-Myc mRNA expression in BALB/c mouse tumor xenografted with human MCF7 cells at 25 mg/kg, ip administered every 2 days by RT-qPCR analysis. Format: functional, organism-based. Summed up: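 Female BALB/c nude mice (4–6 weeks) implanted subcutaneously with 5 × 10^6 cells in PBS. For MCF7 grafts, estrogen (E2, 10–2 M) is brushed on every 2 days. Treatment starts at ~50 mm3 after randomization, with peptide in normal saline ip every 2 days. Tumour mRNA is measured by RT-qPCR.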

Series [9] relates to Mus musculus. The series can be described thus: Downregulation of BRD4 mRNA expression in BALB/c mouse tumor xenografted with human MDA-MB-231 cells at 25 mg/kg, ip administered every 2 days by RT-qPCR analysis. The format is functional, organism-based.
Series [10] in a line: Toxicity in BALB/c mouse xenografted with human MCF7 cells assessed as change in liver at 12.5 mg/kg, ip administered every 2 days in presence of 12.5 mg/kg JMJD6 inhibitor. Format: organism-based. Particulars: in vivo, 48 h. Put shortly:
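Female BALB/c nude mice carried MCF7 xenografts (5 × 10^6 cells sc, E2 10–2 M brushed every 2 days) and were randomized at about 50 mm3. Peptide was given at 12.5 mg/kg ip every 2 days, and iJMJD6 (DMSO/PBS 1:20) at 12.5 mg/kg ip every other day, alone or combined. Body and organ weights were recorded.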

The test system of series [11] is MCF7. The series can be described thus: Inhibition of colony formation in human MCF7 cells at 10 uM incubated for 2 weeks in presence of fulvestrant by crystal violet staining based assay. Format: functional, cell-based. Summed up: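 Cells are seeded at 1 × 10^3/well and treated with peptide (10 μM) for 2 weeks, alone or with JQ1 5 μM, iJMJD6 10 μM, ICI 2.5 μM, or tamoxifen 3 μM (tamoxifen-resistant lines). Colonies are stained with crystal violet, dissolved in 10% acetic acid, and read at 590 nm. Three biological repeats.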

The subject of series [12] is MCF7. Kind of series: Antitumor activity against human MCF7 cells xenografted in BALB/c nude mouse assessed as reduction in tumor weight at 12.5 mg/kg, ip administered every 2 days in presence of 50 mg/kg JQ1. The format is functional, organism-based. Summed up: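 Female BALB/c nude mice given 5 × 10^6 cells sc (MCF7 mice with E2 10^-2 M every 2 days), randomised at ~50 mm3. Peptide 12.5 mg/kg ip (saline) every 2 days, plus JQ1 50 mg/kg ip (DMSO/10% HPBCD 1:10) every 2 days or iJMJD6 12.5 mg/kg ip (DMSO/PBS 1:20). Caliper volume every 2 days; tumours weighed at the end.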

The subject of series [13] is MCF7. The series can be described thus: Inhibition of cell migration in human MCF7 cells at 10 uM incubated for 24 hrs by inverted microscopic assay. Format: functional, cell-based. Summed up:
(§2)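 Cells are seeded at 5 × 10^5/well and scratched at 80–90% confluence. They are kept in serum-free medium with peptide (10 μM); partner agents are JQ1 5 μM, iJMJD6 10 μM, or ICI 2.5 μM. Wound area is imaged by inverted microscope at 0 and 12 or 24 h. Wound closure % = (A0−A1)/A0 × 100. Three biological repeats.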

Series [14] concerns MCF7. Kind of series: Inhibition of cell migration in human MCF7 cells at 10 uM incubated for 24 hrs in presence of fulvestrant by inverted microscopic analysis. Format: functional, cell-based. Put shortly:
as §2

The nature of series [15]: Downregulation of c-Myc protein expression in BALB/c mouse tumor xenografted with human MDA-MB-231 cells assessed as fold change in remaining c-Myc level at 25 mg/kg, ip administered every 2 days by immunoblotting analysis. Format: functional. Summed up:
(§3)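 Female BALB/c nude mice (4–6 weeks) carry subcutaneous MCF7 or MDA-MB-231 grafts (5 × 10^6 cells). MCF7 mice are brushed with E2 (10–2 M) every 2 days. Dosing starts at ~50 mm3: peptide in normal saline, ip every 2 days. Tumour lysates are immunoblotted with β-actin as loading control; repeated three times.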

Series [16] can be described thus: Downregulation of c-Myc protein expression in BALB/c mouse tumor xenografted with human MCF7 cells assessed as fold change in remaining c-Myc level at 25 mg/kg, ip administered every 2 days by immunoblotting analysis. Format: functional. Put shortly:
as §3

In the case of `CC[C@H](C)[C@H](NC(=O)[C@H](Cc1ccc(O)cc1)NC(=O)[C@@H]1C[C@@H](O)CN1C(=O)[C@H](C)NC(=O)[C@@H](NC(=O)CCCCCNC(=O)[C@H](CCC(=O)O)NC(=O)CNC(=O)[C@H](CS)NC(=O)[C@H](CCCCN)NC(=O)[C@H](Cc1ccccc1)NC(=O)[C@H](CCCCN)NC(=O)[C@H](CCC(N)=O)NC(=O)[C@H](CC(N)=O)NC(=O)[C@H](CCCNC(=N)N)NC(=O)[C@H](CCCNC(=N)N)NC(=O)[C@H](CCCNC(=N)N)NC(=O)[C@H](CCCNC(=N)N)NC(=O)[C@H](CCC(N)=O)NC(=O)[C@H](CCCNC(=N)N)NC(=O)[C@H](CCCNC(=N)N)NC(=O)[C@H](CCCCN)NC(=O)[C@H](CCCCN)NC(=O)[C@H](CCCNC(=N)N)NC(=O)CNC(=O)[C@@H](N)Cc1ccc(O)cc1)[C@@H](C)CC)C(=O)O` (H-YGRKKRRQRRRRNQKFKCGE[Ahx]IA[Hyp]YI-OH), the “fold change (FC)” value in series [1] was 0.85; in series [5] it was 0.08; in series [15], 0.44; in series [16], 0.38. Further, the Activity result in [2], in [6], in series [7] and in [10] was “Non-Toxic” each time. Further, the outcome in the series on T47D, with MCF7 [4], in the series on Mus musculus [8] and in the series on MCF7 [12] was Active. For the same compound, the result in the series on Mus musculus [3] and in the series with Mus musculus [9] was inactive. Moreover, the inhibition result in the series on MCF7 [11], in the series with MCF7 [13] and in the series with MCF7 [14] was “Active” each time.
Regarding H-YGRKKRRQRRRRNQKFKCGE-OH, the “fold change (FC)” value in series [1] worked out at 0.77; in [5], 0.28; in series [15] it was 0.22; in [16] it was 0.27. Further, the Activity result in [2], in series [6], in series [7] and in [10] was “Non-Toxic” each time. Besides, the result with T47D, in the series with MCF7 [4], with Mus musculus [8] and with MCF7 [12] was Active. The result with Mus musculus [3] and in the series with Mus musculus [9] was inactive. Also, the inhibition entry in the series on MCF7 [11], with MCF7 [13] and with MCF7 [14] was “Active” in each case.
